Results: ChEMBL document CHEMBL4373680, “Small antibacterial molecules highly active against drug-resistant Staphylococcus aureus” (Medchemcomm, 2019)

Columns and labels:
[1] = system: Escherichia coli; assay: Antibacterial activity against Escherichia coli MTCC 443 after 24 hrs by tecan plate reader analysis; assay type: functional; conditions: MTCC 443, 24 h
How it was run: (§1)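 Broth microdilution MIC. Glycerol stocks grown on MacConkey agar 24 h at 37 °C, then a single colony in nutrient broth 6 h to mid-log (~10⁸ CFU/mL). Cells diluted to 10⁵ CFU/mL in Mueller Hinton broth and added to two-fold compound dilutions. Incubated 24 h at 37 °C, OD600 read. Triplicate wells, experiment run twice.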

[2] = system: Staphylococcus aureus; assay: Antibacterial activity against methicillin-resistant Staphylococcus aureus ATCC 33591 after 24 hrs by tecan plate reader analysis; assay type: functional; conditions: ATCC 33591, 24 h
How it was run: (§2)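 Colony grown 24 h on NB agar at 37 °C, then 6 h in nutrient broth to mid-log (10⁸ CFU/mL by drop plating), diluted to 10⁵ CFU/mL in Mueller Hinton broth; added 9:1 to two-fold serial compound dilutions in MHB. Incubated 24 h, 37 °C; OD600 read. Triplicate per concentration, experiment run twice; MIC taken from the range of triplicate OD values.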

[3] = system: Staphylococcus aureus; assay: Bactericidal activity against planktonic phase of methicillin-resistant Staphylococcus aureus ATCC 33591 assessed as log reduction in bacterial colony forming units at 16 ug/ml incubated for 2 hrs followed by plating on agar plate for 24 hrs by time-kill kinetic assay; assay type: functional
How it was run: (§3)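 Time-kill: 6 h mid-log culture diluted to 10⁵ CFU/mL in MHB, incubated at 37 °C with compound at […]; 0.9% saline control. Aliquots at 1, 2, 4, 6, 8 and 12 h ten-fold diluted in saline, plated on NB agar 24 h at 37 °C; colonies counted, log scale.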

[4] = Ratio of EC50 for dog MDCK cells to MIC for vancomycin-resistant Staphylococcus aureus clinical isolate 1; assay type: toxicity
[5] = system: Staphylococcus aureus; assay: Induction of membrane permeabilization in Staphylococcus aureus R3545 assessed as increase in fluorescence intensity measured upto 28 mins by propidium iodide staining based fluorescence spectroscopic technique; assay type: functional, organism-based
How it was run: (§4)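 Mid-log MRSA washed in 5 mM HEPES and resuspended in 1:1 HEPES (5 mM) and glucose (5 mM). Propidium iodide added at 10 µM final. Baseline fluorescence (ex 535/em 617 nm) read 4 min, compound in water added, read to 28 min. Water control; triplicates averaged.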

[6] = system: Staphylococcus aureus; assay: Bactericidal activity against planktonic phase of methicillin-resistant Staphylococcus aureus R3545 assessed as bacterial killing at 32 ug/ml incubated for 1 hr followed by plating on agar plate for 24 hrs by time-kill kinetic assay relative to control; assay type: functional; how it was run: as §3
[7] = Ratio of EC50 for human A549 cells to MIC for vancomycin-resistant Staphylococcus aureus clinical isolate 1; assay type: toxicity
[8] = system: Staphylococcus aureus; assay: Bactericidal activity against planktonic phase of methicillin-resistant Staphylococcus aureus ATCC 33591 assessed as bacterial killing at 32 ug/ml incubated for 1 hr followed by plating on agar plate for 24 hrs by time-kill kinetic assay relative to control; assay type: functional; how it was run: as §3
[9] = system: A549; assay: Cytotoxicity against human A549 cells after 24 hrs by alamar blue assay; assay type: cell-based; conditions: A549, 24 h
How it was run: (§5)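 About 10⁴ cells/well in DMEM with 10% FBS. Medium replaced with two-fold compound dilutions and incubated 24 h at 37 °C, 5% CO₂. Alamar Blue added for a further 4 h, absorbance 570 nm (600 nm reference). Viability normalized to untreated and 0.1% Triton-X wells. Triplicates; sigmoidal fit gives the 50% viability concentration.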

[10] = system: Staphylococcus aureus; assay: Induction of membrane permeabilization in Staphylococcus aureus ATCC 33591 assessed as increase in fluorescence intensity measured upto 28 mins by propidium iodide staining based fluorescence spectroscopic technique; assay type: functional, organism-based; how it was run: as §4
[11] = system: Staphylococcus aureus; assay: Antibacterial activity against methicillin-resistant Staphylococcus aureus R3890 clinical isolate after 24 hrs by tecan plate reader analysis; assay type: functional; conditions: R3890, 24 h; how it was run: as §2
[12] = system: Staphylococcus aureus; assay: Induction of membrane depolarization in Staphylococcus aureus ATCC 33591 assessed as increase in fluorescence intensity measured upto 28 mins by DiSC3 staining based fluorescence spectroscopic technique; assay type: functional, organism-based
How it was run: (§6)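 Mid-log MRSA washed in 5 mM HEPES pH 7.4 and resuspended in 1:1:1 HEPES (5 mM), glucose (5 mM) and KCl (100 mM). Loaded with DiSC3(5) at 2 µM final, 30 min in the dark. Baseline fluorescence (ex 622/em 670 nm) read 4 min, compound added, monitored to 28 min. Water control; triplicates averaged.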

[13] = Selectivity index, ratio of HC50 for human erythrocytes to MIC for methicillin-resistant Staphylococcus aureus ATCC 33591; assay type: toxicity; conditions: read-out: Selectivity Index
[14] = system: Klebsiella pneumoniae; assay: Antibacterial activity against Klebsiella pneumoniae ATCC 700603 after 24 hrs by tecan plate reader analysis; assay type: functional; conditions: Klebsiella pneumoniae, 700603, 24 h; how it was run: as §1
[15] = Ratio of EC50 for human A549 cells to MIC for vancomycin-resistant Staphylococcus aureus clinical isolate 2; assay type: toxicity
[16] = system: Staphylococcus aureus; assay: Antibacterial activity against methicillin-resistant Staphylococcus aureus R3545 clinical isolate after 24 hrs by tecan plate reader analysis; assay type: functional; conditions: R3545, 24 h; how it was run: as §2
[17] = Hemolytic activity in human erythrocytes after 1 hr; assay type: ADME, cell-based, Erythrocyte
How it was run: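 Heparinized donor blood. Erythrocytes washed three times in PBS and resuspended to 5 vol%, then mixed 3:1 with compound serially diluted in water. Incubated 1 h at 37 °C and centrifuged. Supernatant A540 read; % hemolysis relative to water and 0.1 vol% Triton-X controls.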

[18] = system: Acinetobacter baumannii; assay: Antibacterial activity against Acinetobacter baumannii MTCC 1425 after 24 hrs by tecan plate reader analysis; assay type: functional; conditions: MTCC 1425, 24 h; how it was run: as §1
[19] = system: Staphylococcus aureus; assay: Induction of membrane depolarization in Staphylococcus aureus R3545 assessed as increase in fluorescence intensity measured upto 28 mins by DiSC3 staining based fluorescence spectroscopic technique; assay type: functional, organism-based; how it was run: as §6
[20] = system: Staphylococcus aureus; assay: Antibacterial activity against methicillin-resistant Staphylococcus aureus R3889 clinical isolate after 24 hrs by tecan plate reader analysis; assay type: functional; conditions: R3889, 24 h; how it was run: as §2
[21] = system: Staphylococcus aureus; assay: Bactericidal activity against planktonic phase of methicillin-resistant Staphylococcus aureus R3545 assessed as log reduction in bacterial colony forming units at 16 ug/ml incubated for 4 hrs followed by plating on agar plate for 24 hrs by time-kill kinetic assay; assay type: functional; how it was run: as §3
[22] = system: Staphylococcus aureus; assay: Antibacterial activity against vancomycin-resistant Staphylococcus aureus clinical isolate 4 after 24 hrs by tecan plate reader analysis; assay type: functional; conditions: clinical isolate 4, 24 h; how it was run: as §2
[23] = Ratio of EC50 for dog MDCK cells to MIC for vancomycin-resistant Staphylococcus aureus clinical isolate 2; assay type: toxicity
[24] = system: MDCK; assay: Cytotoxicity against dog MDCK cells after 24 hrs by alamar blue assay; assay type: cell-based; conditions: Canis lupus familiaris; how it was run: as §5
[25] = system: Pseudomonas aeruginosa; assay: Antibacterial activity against Pseudomonas aeruginosa MTCC 424 after 24 hrs by tecan plate reader analysis; assay type: functional; conditions: MTCC 424, 24 h; how it was run: as §1
[26] = system: Staphylococcus aureus; assay: Antibacterial activity against vancomycin-resistant Staphylococcus aureus clinical isolate 1 after 24 hrs by tecan plate reader analysis; assay type: functional; conditions: clinical isolate 1, 24 h; how it was run: as §2

In the case of CCCCCCCCNC(=O)C[N+](C)(CCO)CCCCCC[N+](C)(CCO)CC(=O)NCCCCCCCC.[Br-].[Br-] (stereo unspecified), the MIC [1] is reported as 4 to 8 µg/mL, the MIC [2] is reported as 1 to 2 µg/mL and the Activity [3] is reported as 5.4 log10CFU/ml. The selectivity ratio [4] was 22, the Activity [5] was “Dose-dependent effect” and the Activity [6] was 100%. It also gave a selectivity ratio [7] of 22, an Activity [8] of 100% and an EC50 [9] of 44 µg/mL. For the same compound, the Activity [10] was “Dose-dependent effect”, the MIC [11] was 4 µg/mL and the Activity [12] was “Dose-dependent effect”. For the same compound, the selectivity ratio [13] was 222, the MIC [14] was 32 µg/mL and the selectivity ratio [15] was 22. For the same compound, the MIC [16] was 1 to 2 µg/mL, the HC50 at 1 h [17] was 222 µg/mL and the MIC [18] was 16 µg/mL. The Activity [19] was “Dose-dependent effect”, the MIC [20] was 1 µg/mL and the Activity [21] was 5.6 log10CFU/ml. For the same compound, the MIC [22] was 2 µg/mL, the selectivity ratio [23] was 22 and the EC50 [24] was 45 µg/mL. For the same compound, the MIC [25] was 16 µg/mL and the MIC [26] was 2 µg/mL.
